This note sets out measurements from ChEMBL document CHEMBL1131058, “Studies on quinazolines and 1,2,4-benzothiadiazine 1,1-dioxides. 8.1, 2 synthesis and pharmacological evaluation of tricyclic fused quinazolines and 1,2,4-benzothiadiazine 1,1-dioxides as potential alpha1-adrenoceptor antagonists” (J Med Chem, 1998).

Experiment [1] concerns the target T1, Alpha-2A adrenergic receptor (Homo sapiens, UniProt P08913).
T1 sequence (P08913 whole entry): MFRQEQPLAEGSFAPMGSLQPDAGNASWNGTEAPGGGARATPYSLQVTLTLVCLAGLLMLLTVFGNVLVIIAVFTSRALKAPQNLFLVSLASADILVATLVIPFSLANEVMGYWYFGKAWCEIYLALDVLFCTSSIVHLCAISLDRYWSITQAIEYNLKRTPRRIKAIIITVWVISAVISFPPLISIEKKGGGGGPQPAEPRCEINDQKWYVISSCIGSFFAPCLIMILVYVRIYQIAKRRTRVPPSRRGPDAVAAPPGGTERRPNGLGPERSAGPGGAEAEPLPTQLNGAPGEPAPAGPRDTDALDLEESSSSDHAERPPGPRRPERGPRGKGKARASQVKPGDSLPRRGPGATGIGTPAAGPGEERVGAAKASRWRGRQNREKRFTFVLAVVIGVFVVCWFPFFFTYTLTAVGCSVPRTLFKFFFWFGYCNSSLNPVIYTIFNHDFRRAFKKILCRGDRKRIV
The experiment can be described thus: Compound is evaluated for binding affinity towards Alpha-2A adrenergic receptor using [3H]MK912.

Experiment [2] has as its target T2, 5-hydroxytryptamine receptor 1A (Rattus norvegicus, UniProt P19327).
T2 sequence (P19327 whole entry): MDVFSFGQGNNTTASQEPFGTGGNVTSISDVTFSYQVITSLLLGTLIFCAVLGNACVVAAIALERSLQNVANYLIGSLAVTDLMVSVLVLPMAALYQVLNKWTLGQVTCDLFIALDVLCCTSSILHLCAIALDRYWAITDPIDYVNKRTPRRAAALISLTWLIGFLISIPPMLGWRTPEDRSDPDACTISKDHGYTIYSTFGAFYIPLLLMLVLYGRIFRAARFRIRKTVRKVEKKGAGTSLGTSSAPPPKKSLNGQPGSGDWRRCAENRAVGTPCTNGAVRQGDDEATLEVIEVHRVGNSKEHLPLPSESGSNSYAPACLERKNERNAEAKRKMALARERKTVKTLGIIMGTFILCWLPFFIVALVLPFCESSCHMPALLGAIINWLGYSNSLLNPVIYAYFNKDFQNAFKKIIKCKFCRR
The experiment can be described thus: Compound is evaluated for binding affinity towards 5-hydroxytryptamine 1A receptor using [3H]-8-OH- -DPAT in rat brain cortex. The format is tissue-based. The gist of the method: (§1)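 Contract radioligand competition binding. Sources: 5-HT1 and 5-HT1A in rat brain cortex; 5-HT2 and σ2 in rat brain; σ in guinea pig brain; D2, rhD2 and rhD3 in CHO cells with [³H]spiperone; H1 in guinea pig lung with [³H]pyrilamine. Inhibition constants reported; no constant given where inhibition at 10 µM was below 50%.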

In experiment [3] the target is Serotonin 2 (5-HT2) receptor (Rattus norvegicus, UniProt P30994+P08909+P14842). The experiment can be described thus: Compound is evaluated for binding affinity towards 5-hydroxytryptamine 2 receptor using [3H]ketanserin in rat brain. It is filed as tissue-based. The gist of the method: as §1
For experiment [4], the target named is Serotonin 1 (5-HT1) receptor (Rattus norvegicus) (UniProt P28564+P30940+P19327+P28565). The experiment can be described thus: Compound is evaluated for binding affinity towards 5-hydroxytryptamine 1 receptor using [3H]5-HT in rat brain cortex at 10 uM. The format is tissue-based. A digest of the protocol: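 Single-concentration screen at 10 µM in contract radioligand binding assays. Records whether inhibition of specific radioligand binding stayed below 50%.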

For experiment [5], the target named is T3, Adrenergic receptor alpha-2 (Rattus norvegicus, UniProt P22086+P19328+P22909).
T3 sequence (P22086 whole entry): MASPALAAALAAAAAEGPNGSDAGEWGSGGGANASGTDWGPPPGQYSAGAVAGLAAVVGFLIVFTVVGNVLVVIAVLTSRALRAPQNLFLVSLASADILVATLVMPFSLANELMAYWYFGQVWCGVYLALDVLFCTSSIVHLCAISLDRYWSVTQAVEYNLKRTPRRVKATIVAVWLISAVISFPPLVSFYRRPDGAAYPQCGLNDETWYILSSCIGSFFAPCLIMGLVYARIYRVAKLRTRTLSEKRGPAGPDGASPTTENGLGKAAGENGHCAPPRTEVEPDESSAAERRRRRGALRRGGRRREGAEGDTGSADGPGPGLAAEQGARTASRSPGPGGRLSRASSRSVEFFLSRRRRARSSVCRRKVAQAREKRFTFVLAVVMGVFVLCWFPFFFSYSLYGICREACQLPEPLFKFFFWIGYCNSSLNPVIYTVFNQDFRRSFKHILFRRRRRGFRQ
T3 sequence (P19328 whole entry): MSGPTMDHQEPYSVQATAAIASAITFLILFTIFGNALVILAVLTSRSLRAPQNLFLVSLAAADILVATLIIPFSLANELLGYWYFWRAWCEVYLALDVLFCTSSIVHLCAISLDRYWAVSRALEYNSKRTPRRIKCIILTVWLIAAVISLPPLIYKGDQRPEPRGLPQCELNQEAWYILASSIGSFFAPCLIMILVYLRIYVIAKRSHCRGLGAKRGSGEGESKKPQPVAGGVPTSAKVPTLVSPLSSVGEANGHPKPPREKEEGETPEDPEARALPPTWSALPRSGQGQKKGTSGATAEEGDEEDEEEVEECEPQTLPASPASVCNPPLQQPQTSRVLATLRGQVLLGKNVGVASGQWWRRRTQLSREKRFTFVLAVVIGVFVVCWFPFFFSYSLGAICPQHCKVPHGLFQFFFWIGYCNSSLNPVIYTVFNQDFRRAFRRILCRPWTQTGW
T3 sequence (P22909 whole entry): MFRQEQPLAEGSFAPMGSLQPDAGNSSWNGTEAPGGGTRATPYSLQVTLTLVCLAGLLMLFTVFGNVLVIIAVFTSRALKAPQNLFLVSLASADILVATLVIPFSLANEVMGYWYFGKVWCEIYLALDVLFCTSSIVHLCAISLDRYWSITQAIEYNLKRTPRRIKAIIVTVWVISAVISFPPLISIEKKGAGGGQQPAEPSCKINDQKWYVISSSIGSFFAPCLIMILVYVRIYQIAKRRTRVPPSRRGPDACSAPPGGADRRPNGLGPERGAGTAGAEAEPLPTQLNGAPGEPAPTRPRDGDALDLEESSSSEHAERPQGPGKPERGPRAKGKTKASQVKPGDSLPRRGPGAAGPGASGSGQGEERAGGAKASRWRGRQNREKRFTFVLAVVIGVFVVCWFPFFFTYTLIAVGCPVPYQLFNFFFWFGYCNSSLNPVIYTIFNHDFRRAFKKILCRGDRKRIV
The experiment can be described thus: Displacement of clonidine from Alpha-2 adrenergic receptor in rat brain cortex. The format is tissue-based. The gist of the method:
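α2 competition binding run in triplicate with 1 nM [³H]clonidine plus 10 mM MgCl₂ in Tris pH 7.4, 30 min at room temperature. Test compounds at 1-100 µM. Nonspecific binding defined with 10 µM clonidine. Membranes collected on GF/B filters and washed twice with cold Tris. Protein 300-400 µg per assay. Ki given as mean ± SEM of 3-6 experiments.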

The target of experiment [6] is Sodium channel alpha subunits; brain (Types I, II, III) (Rattus norvegicus, UniProt P04775+P04774+P08104). The experiment can be described thus: Displacement of [3H]batrachotoxin from rat brain sodium channel. It is filed as tissue-based. A digest of the protocol: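 Radioligand competition binding was done by an outside contract lab (Pan Lab). Inhibition constants (Ki) were derived from displacement of the stated tritiated ligand. Each compound was tested at 10 µM. Where inhibition at that concentration stayed below 50%, no Ki was reported.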
A general note: In a radioligand displacement assay an active substance lowers the binding of a labelled ligand.

`COc1ccccc1N1CCN(C[C@@H]2CN=C3c4ccccc4N=C(SC)N32)CC1`: the affinity in experiment [1], expressed as Ki, was 3000 nM.

With `COc1ccccc1N1CCN(CC2CN3C(=O)Nc4ccccc4C3=N2)CC1` (configuration not stated), the values for the Ki in experiment [2], in experiment [3] and in experiment [1] were 238 nM, 369 nM and 547 nM, respectively.

Turning to `COc1ccccc1N1CCN(C[C@H]2CN=C3c4ccccc4NC(=O)N32)CC1`, the inhibitory constant (Ki) – broadly, a measure of affinity in units of concentration, obtained from inhibition or displacement – in experiment [1] came out at 444 nM.

As to `COc1ccccc1N1CCN(Cc2cnc3c4ccccc4nc(O)n23)CC1`, the inhibition (commonly the relative decrease from the control value, in per cent) in experiment [4] is less than 50%. Besides, the Ki in experiment [5] worked out at 7830 nM; in experiment [2], 4000 nM; in experiment [3], 514 nM; in experiment [6] it was 5380 nM.

On to `COc1ccccc1N1CCN(CC2CN=C3c4ccccc4N=C(SC)N32)CC1` (configuration not stated), for which the Ki in experiment [2] amounted to 237 nM; in experiment [3], 168 nM; in experiment [6], 404 nM.

`Oc1nc2ccccc2c2ncc(CN3CCN(c4ccccc4Cl)CC3)n12`: the inhibition in experiment [4] was less than 50%. For the same molecule, the Ki was found to be 2720 nM in experiment [5], 114 nM in experiment [3] and 2460 nM in experiment [6].

In the case of `COc1ccccc1N1CCN(C[C@H]2CN=C3c4ccccc4N=C(SC)N32)CC1`, the affinity in experiment [1], expressed as Ki, was 872 nM.

With `COc1ccccc1N1CCN(Cc2cn3c(O)nc4ccccc4c3n2)CC1`, the inhibition in experiment [4] was less than 50%. Besides, the Ki is given as 6760 nM in experiment [5], 3580 nM in experiment [3] and 4810 nM in experiment [6].
